Bioassay records deposited in PubChem by several laboratories.
Rows were chosen to be rich in hits. Some 9.5% of all compounds tested hit in one or more screens of this group.
Jurkat viability – cytotoxic compounds reducing Jurkat cell viability | Jurkat E6.1 viability, ATP luminescence, 48 h | inhibition, % at 4 µM | 1.2% of 56,000 active | AID 463;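 active means inhibition above the mean inhibition of all tested compounds plus 3 SD, cut at about 28% in these data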
M1 agonist – activates the M1 muscarinic receptor; AID 626; 3% of 64,000 active; CHO-M1 cells, Fluo-4 calcium fluorescence, agonist mode; active compounds read high; B-score at 10 µM;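 active means fluorescence rise, raw or as B-score row- and column-corrected plate score, outside the 99.7% band of its plate's samples, either direction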
mHtt clearance – mutant huntingtin protein clearance; AID 853; inhibition, % at 1.5 µM; HeLa Exon1htt(103Q)mCFP, aggregate imaging; zero = plate's median compound well; 0.42% of 47,000 active;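 active means inhibition of aggregate fluorescence above about 70%, also judged a hit by eye on the cell image, limit read from the data, passing the limit was not always enough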;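 further: cells exposed to compound for three days before fixation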
M1 antag – M1 muscarinic receptor (rat) antagonism. B-score at 10 µM. 3.4% of 64,000 active. P08482. AID 628. CHO-M1 cells, Fluo-4 calcium, ACh EC80 antagonist mode; active compounds read low;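 active means calcium fluorescence response, raw or row-and-column corrected B-score, differing from the plate sample mean either way at a set confidence level, mostly lower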
Target sequence (P08482 whole entry, looked up): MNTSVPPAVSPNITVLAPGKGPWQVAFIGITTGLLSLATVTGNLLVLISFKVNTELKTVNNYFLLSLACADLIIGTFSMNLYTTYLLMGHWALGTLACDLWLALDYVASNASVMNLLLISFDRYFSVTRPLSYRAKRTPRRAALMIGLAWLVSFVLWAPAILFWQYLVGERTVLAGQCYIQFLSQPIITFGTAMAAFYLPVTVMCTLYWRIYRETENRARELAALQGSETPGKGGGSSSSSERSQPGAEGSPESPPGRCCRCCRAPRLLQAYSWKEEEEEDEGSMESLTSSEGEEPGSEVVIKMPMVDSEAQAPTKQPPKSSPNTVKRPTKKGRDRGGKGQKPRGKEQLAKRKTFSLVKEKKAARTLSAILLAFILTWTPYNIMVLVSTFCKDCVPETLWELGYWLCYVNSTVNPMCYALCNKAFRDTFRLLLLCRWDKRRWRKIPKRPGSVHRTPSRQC
HEK293 NFkB inh – inhibitors of the PMA/ionomycin-induced NF-kB reporter in HEK293 cells | HEK-293 NF-kB luciferase reporter, luminescence | inhibition, % at 3 µM | 0.21% of 62,000 active | AID 465;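 active means inhibition above the mean of all tested compounds plus 3 SD, cut at about 40% in these data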;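 further: 0% = stimulated DMSO wells and 100% = 10 µM reference inhibitor 5653914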
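Signal: luciferase luminescence; Material: HEK-293 cells with stable firefly luciferase reporter driven by four HIV NF-kB elements; Probe or stimulus: PMA with ionomycin; Replication: tested once; Times: 1 h compound pretreatment, then 16 h stimulation at 37 °C, 5% CO2; Benchmarks: DMSO and 10 µM reference inhibitor; Evaluation: per-plate % inhibition versus controls.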
D1 allo mod – D1 dopamine receptor (human) allosteric modulation; P21728; 5.9% of 58,000 active; B-score at 10 µM; HEK293 D1, CRE-luciferase, dopamine EC30 potentiation; actives deviate in either direction;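 active means luminescence count or its row- and column-corrected plate score outside the 99.7% band of the plate's sample wells, on either side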
M1 antag conf – M1 muscarinic receptor (rat) antagonism, confirmed; shares compounds with M1 antag; CHO-M1 cells, Fluo-4 calcium, ACh EC80 antagonism; active compounds read low; calcium response (max-min fluorescence) at 10 µM; 43% of 1,700 active; AID 677;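 active means calcium response below the same-plate mean of wells given acetylcholine alone at its 80%-effect dose, minus 3 SD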;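 further: raw fluorescence intensity difference in arbitrary instrument units and not normalized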
mGluR4 antag – selectivity test for M1 antagonists: human mGluR4 receptor. 0.9% of 1,700 active. CHO-mGluR4 calcium flux, Fluo-4 fluorescence, glutamate EC80; active compounds read low. shares compounds with M1 antag. AID 678. fluorescence response (max-min) at 10 µM;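 active means fluorescence response below the plate's average for near-maximal glutamate wells, less 3 SD of those wells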;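 further: raw unnormalized fluorescence span taken in the window right after glutamate addition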
D1 mod confirm – confirmation of human D1 dopamine receptor allosteric modulators | shares compounds with D1 allo mod | HEK293 D1 CRE-luciferase, dopamine EC30 potentiation; active compounds read high | luminescence at 10 µM | 88% of 2,200 active | AID 642;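 active means luminescence in either of two replicates above the same-plate mean plus 3 SD of the low-dose dopamine control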
D1 ag no DA – secondary test of D1 modulators: activity without dopamine | shares compounds with D1 allo mod | HEK293 D1 CRE-luciferase, luminescence, no dopamine; active compounds read high | luminescence at 10 µM | 0.8% of 1,900 active; in the data active means luminescence above about 3900
Isoprot counter – alters isoproterenol CRE-luciferase response in HEK293 cells; HEK293 D1 CRE-luciferase, isoproterenol EC30 counter-screen; active compounds read high; shares compounds with D1 allo mod; 63% of 2,200 active; luminescence at 10 µM;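 active means luminescence in either replicate above plate mean of wells with a partly effective reference agonist dose plus 3 SD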;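 further: isoproterenol raises cAMP through native beta-adrenoceptor Gs so signal bypasses D1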
The depositor's hits bear a star; . = no result shown.

SMILES	Jurkat viability	M1 agonist	mHtt clearance	M1 antag	HEK293 NFkB inh	D1 allo mod	D1 mod confirm	D1 ag no DA	Isoprot counter	others
c1ccc2c(c1)c1ccccc1n1c(-c3ccc4c(c3)OCO4)nnc21	.	.	48	.	.	.	.	.	.
COc1ccc(CNC(=O)c2nnn(Cc3ccc(OC)cc3)c2N)cc1	2	0.12	-370	0.11	-3	-0.031	.	.	.
O=C(Nc1ccccn1)c1cc2ccccc2o1	.	.	-16	.	.	.	.	.	.
CCOc1ccc(OCC)c(NC(=O)CC2Oc3ccc(C)cc3NC2=O)c1 (stereo unspecified)	12	-0.049	9	0.033	5	2.7*	6392	1720	2672
CC1CCc2nn(CC(=O)N3CCc4ccccc43)cc2C1 (stereo unspecified)	.	.	44	.	.	.	.	.	.
COc1cccc(N2CCN(Cc3nc(N)nc(N4CCCc5ccccc54)n3)CC2)c1	4	1.2	23	0.52	6	4.9*	11368*	1496	3376*
N#CCSc1nc2c(cc1C#N)CCCCCC2	.	0.062	18	-5.3*	.	7.9*	11156*	1660	3504*	M1 antag conf=205*;mGluR4 antag=259
CCOC(=O)C(C)Oc1ccc(=O)n(-c2ccccc2)n1 (stereo unspecified)	2	0.5	-15	-1.7	5	0.39	.	.	.
CC1CCCN(CC(=O)Nc2ccc(S(=O)(=O)NC3CCCCC3)cc2)C1 (stereo unspecified)	-2	-0.73	7	-0.19	20	1.7	.	.	.
Cc1ccc2cc3cc(C(=O)NCCCN4CCc5ccccc5C4)oc3nc2c1	3	-0.13	.	-3.4*	24	-1.7	.	.	.	M1 antag conf=518;mGluR4 antag=235
CCOC(=O)Nc1ccc2c(c1)Sc1ccccc1N2C(=O)CCN1CCOCC1	-9	1.4	.	-3.5*	2	4.8*	8528*	.	3084*	M1 antag conf=317*;mGluR4 antag=257
c1ccc(Cn2ccc(-c3cnc(-c4ccccc4)s3)n2)cc1	.	.	24	.	.	.	.	.	.
CC(=O)Nc1ccc(S(=O)(=O)N(C)CC(=O)NC2=NCCS2)cc1	5	1.1	44	-0.24	14	-1.5	.	.	.
CCOC(=O)c1oc2ccccc2c1CN1CCN(C(=O)c2ccccc2)CC1	4	0.5	.	0.58	17	6.9*	17092*	1488	7972*
COC(=O)c1[nH]c2cccc(Cl)c2c1NC(=O)CN(C)C1CCCCC1	-3	1.2	34	-1.8*	4	11*	16352*	1684	3040*	M1 antag conf=367*;mGluR4 antag=180
CCCNC(=O)C1CC(=O)N(c2ccc(OCC(=O)Nc3cc(C)cc(C)c3)cc2)C1 (stereo unspecified)	-4	-0.45	.	0.0049	5	-0.33	.	.	.
CCCCCc1c(C)nc(Nc2nc(C)c3cc(OC)ccc3n2)[nH]c1=O	-6	0.62	.	0.071	-2	2.6	.	.	.
O=S(=O)(c1ccc2oc(-c3ccncc3)nc2c1)c1ccc2oc(-c3ccncc3)nc2c1	-2	0.3	.	-0.034	16	0.38	.	.	.
Cc1cc2c(c(=O)n1CCN(C)C)C(c1ccncc1)C(C#N)=C(N)O2 (stereo unspecified)	-6	0.089	-87	-2.9*	1	0.49	.	.	.	M1 antag conf=675;mGluR4 antag=252
CCC(C)Sc1nc2c(cnn2-c2ccccc2)c(=O)[nH]1 (stereo unspecified)	-6	0.48	.	-0.01	13	12*	13072*	1680	3576*
O=C(c1cc2c(ccc3ccccc32)oc1=O)N1CCN(CCO)CC1	-15	-0.47	-30	0.0019	3	0.74	.	.	.
Cc1cc(C)c(S(=O)(=O)Nc2ccc[nH]c2=O)c(C)c1	6	0.27	-108	0.092	13	-0.08	.	.	.
c1ccc(-c2oc3ncnc(NCCCn4ccnc4)c3c2-c2ccccc2)cc1	9	0.037	-38	-3.9*	18	3.8*	9476*	1872	3872*	M1 antag conf=435;mGluR4 antag=145*
